Results from ChEMBL document CHEMBL2375304, “Synthesis and anticancer activity of novel 2-pyridyl hexahyrocyclooctathieno[2,3-d]pyrimidine derivatives” (2013).

Columns and labels:
Type in all cases: functional
[1] = system: M14; assay: Growth inhibition of human M14 cells at 10^-5 M after 48 hrs by Sulforhodamine B assay relative to control; conditions: M14, 48 h, read-out: GI
Procedure, shortened: (§1)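 Single-dose screen at 10⁻⁵ M. Cells are preincubated 24 h at 37 °C in 5% CO2, then exposed to the compound, diluted from a DMSO stock into medium with gentamicin, for 48 h. Adherent cells are fixed with cold TCA (final 10%) and suspension cells with TCA (final 16%). Cells are stained with 0.4% SRB in 1% acetic acid and bound dye is read at 515 nm. Percent growth inhibition is taken against control wells and time-zero plates.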

[2] = system: HCT-15; assay: Growth inhibition of human HCT15 cells at 10^-5 M after 48 hrs by Sulforhodamine B assay relative to control; conditions: HCT-15, 48 h, read-out: GI; procedure, shortened: as §1
[3] = system: COLO 205; assay: Growth inhibition of human COLO205 cells at 10^-5 M after 48 hrs by Sulforhodamine B assay relative to control; conditions: COLO 205, 48 h, read-out: GI; procedure, shortened: as §1
[4] = system: HOP-62; assay: Growth inhibition of human HOP62 cells at 10^-5 M after 48 hrs by Sulforhodamine B assay relative to control; conditions: HOP-62, 48 h, read-out: GI; procedure, shortened: as §1
[5] = system: RPMI-8226; assay: Growth inhibition of human RPMI8226 cells at 10^-5 M after 48 hrs by Sulforhodamine B assay relative to control; conditions: RPMI-8226, 48 h, read-out: GI
Procedure, shortened: (§2)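 Single-dose primary screen at 10⁻⁵ M across 49 lines. Cells were plated 24 h beforehand, with a TCA-fixed time-zero plate, then exposed 48 h at 37 °C, 5% CO2. Cells were fixed with cold TCA, stained with SRB and read at 515 nm. Percent growth was calculated against time-zero and untreated-control absorbances.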

[6] = system: K562; assay: Growth inhibition of human K562 cells at 10^-5 M after 48 hrs by Sulforhodamine B assay relative to control; conditions: K562, 48 h, read-out: GI; procedure, shortened: as §1
[7] = system: MOLT-4; assay: Growth inhibition of human MOLT4 cells at 10^-5 M after 48 hrs by Sulforhodamine B assay relative to control; conditions: MOLT-4, 48 h, read-out: GI; procedure, shortened: as §2
[8] = system: MDA-MB-468; assay: Growth inhibition of human MDA-MB-468 cells at 10^-5 M after 48 hrs by Sulforhodamine B assay relative to control; conditions: MDA-MB-468, 48 h, read-out: GI; procedure, shortened: as §2
[9] = system: BT-549; assay: Growth inhibition of human BT549 cells at 10^-5 M after 48 hrs by Sulforhodamine B assay relative to control; conditions: BT-549, 48 h, read-out: GI; procedure, shortened: as §1
[10] = system: SK-OV-3; assay: Growth inhibition of human SKOV3 cells at 10^-5 M after 48 hrs by Sulforhodamine B assay relative to control; conditions: SK-OV-3, 48 h, read-out: GI; procedure, shortened: as §2
[11] = system: UACC-62; assay: Growth inhibition of human UACC62 cells at 10^-5 M after 48 hrs by Sulforhodamine B assay relative to control; conditions: UACC-62, 48 h, read-out: GI
Procedure, shortened: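 Single-dose stage: compound tested at 10⁻⁵ M in the 49-cell-line panel. Cells grew 24 h at 37 °C, 5% CO₂ before drug addition. Drug stock was in DMSO at 400-fold, diluted in medium with gentamicin. After 48 h exposure, adherent cells were fixed with cold TCA (10% final) and stained with 0.4% SRB in 1% acetic acid. Dye was solubilized in 10 mM Tris, read at 515 nm. Growth percentage was taken relative to untreated control and time-zero plates.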

[12] = system: SK-MEL-28; assay: Growth inhibition of human SK-MEL-28 cells at 10^-5 M after 48 hrs by Sulforhodamine B assay relative to control; conditions: SK-MEL-28, 48 h, read-out: GI; procedure, shortened: as §2
[13] = system: Malme-3M; assay: Growth inhibition of human MALME-3M cells at 10^-5 M after 48 hrs by Sulforhodamine B assay relative to control; conditions: read-out: GI; procedure, shortened: as §1
[14] = system: Hs-578T; assay: Growth inhibition of human Hs578T cells after 48 hrs by Sulforhodamine B assay
Procedure, shortened: (§3)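 Five-concentration SRB assay using 10-fold or ½-log serial dilutions from a DMSO stock. Exposure is 48 h at 37 °C in 5% CO2 after 24 h preincubation. TCA fixation is followed by SRB staining and a reading at 515 nm. Percentage growth is computed from time-zero, control and treated absorbances. GI50 is the concentration where [(Ti−Tz)/(C−Tz)]×100 = 50, read from the plot against log concentration.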

[15] = system: CAKI-1; assay: Growth inhibition of human CAKI-1 cells after 48 hrs by Sulforhodamine B assay; conditions: CAKI-1, 48 h; procedure, shortened: as §3
[16] = system: ACHN; assay: Growth inhibition of human ACHN cells after 48 hrs by Sulforhodamine B assay; procedure, shortened: as §3
[17] = system: OVCAR-3; assay: Growth inhibition of human OVCAR3 cells after 48 hrs by Sulforhodamine B assay; conditions: OVCAR-3, 48 h
Procedure, shortened: (§4)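 Cells were preincubated 24 h at 37 °C, 5% CO2, and a time-zero plate was TCA-fixed. Five concentrations were made by serial dilution from a DMSO stock (400-fold the top concentration) and incubated 48 h. Adherent cells were fixed with 10% final TCA and suspension cells with 16%. Plates were stained with 0.4% SRB and read at 515 nm. GI50 is the concentration giving 50% reduction in net protein increase versus control.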

[18] = system: SK-MEL-5; assay: Growth inhibition of human SK-MEL-5 cells after 48 hrs by Sulforhodamine B assay; conditions: SK-MEL-5, 48 h; procedure, shortened: as §4
[19] = system: SK-MEL-28; assay: Growth inhibition of human SK-MEL-28 cells after 48 hrs by Sulforhodamine B assay; conditions: SK-MEL-28, 48 h; procedure, shortened: as §4
[20] = system: SK-MEL-2; assay: Growth inhibition of human SK-MEL-2 cells after 48 hrs by Sulforhodamine B assay; conditions: SK-MEL-2, 48 h; procedure, shortened: as §4
[21] = system: SF-268; assay: Growth inhibition of human SF268 cells after 48 hrs by Sulforhodamine B assay; conditions: SF-268, 48 h; procedure, shortened: as §4
[22] = system: HT-29; assay: Growth inhibition of human HT-29 cells after 48 hrs by Sulforhodamine B assay; conditions: HT-29, 48 h; procedure, shortened: as §3
[23] = system: KM12; assay: Growth inhibition of human KM12 cells after 48 hrs by Sulforhodamine B assay; conditions: KM12, 48 h; procedure, shortened: as §3
[24] = system: HCT-15; assay: Growth inhibition of human HCT15 cells after 48 hrs by Sulforhodamine B assay; conditions: HCT-15, 48 h; procedure, shortened: as §3
[25] = system: COLO 205; assay: Growth inhibition of human COLO205 cells after 48 hrs by Sulforhodamine B assay; conditions: COLO 205, 48 h; procedure, shortened: as §3
[26] = system: HOP-92; assay: Growth inhibition of human HOP92 cells after 48 hrs by Sulforhodamine B assay; conditions: HOP-92, 48 h; procedure, shortened: as §3
[27] = system: HL-60(TB); assay: Growth inhibition of human HL-60(TB) cells after 48 hrs by Sulforhodamine B assay; conditions: HL-60, 48 h
Procedure, shortened: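 Suspension cells pre-incubated 24 h at 37 °C, 5% CO2 before drug addition, with a time-zero plate fixed then. DMSO stocks diluted in medium with gentamicin to five concentrations (10-fold or ½-log steps); 48 h exposure. Settled cells fixed with TCA (final 16%), stained with SRB, dye dissolved in 10 mM Tris base, read at 515 nm. GI50 solved from [(Ti−Tz)/(C−Tz)]×100 = 50.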

Row | SMILES | inhibition of growth at 10 µM [1] | inhibition of growth at 10 µM [2] | inhibition of growth at 10 µM [3] | inhibition of growth at 10 µM [4] | inhibition of growth at 10 µM [5] | inhibition of growth at 10 µM [6] | inhibition of growth at 10 µM [7] | inhibition of growth at 10 µM [8] | inhibition of growth at 10 µM [9] | inhibition of growth at 10 µM [10] | inhibition of growth at 10 µM [11] | inhibition of growth at 10 µM [12] | inhibition of growth at 10 µM [13] | GI50 [14] | GI50 [15] | GI50 [16] | GI50 [17] | GI50 [18] | GI50 [19] | GI50 [20] | further results
1 | Clc1nc(-c2ccncc2)nc2sc3c(c12)CCCCCC3 | -7.52% | 0.89% | -16.6% | -9.05% | 0.89% | 13.6% | 15.6% | 39.6% | -2.76% | -7.46% | 6.14% | -4.12% | 7.42% | – | – | – | – | – | – | – | –
2 | c1ccc(N2CCN(c3nc(-c4ccncc4)nc4sc5c(c34)CCCCCC5)CC2)cc1 | -8.43% | 2.1% | -1.65% | -5.44% | 3.42% | 7.55% | 4.82% | 3.79% | -14.1% | 1.97% | 5.59% | -15% | -6.19% | – | – | – | – | – | – | – | –
3 | c1cc(-c2nc(N3CCOCC3)c3c4c(sc3n2)CCCCCC4)ccn1 | -15.4% | 20.8% | -0.84% | 1.14% | 32.2% | 29.3% | 24.5% | 11.8% | -20.4% | 0.61% | 15.5% | -7.03% | -1.71% | – | – | – | – | – | – | – | –
4 | c1ccc(-c2nc(N3CCOCC3)c3c4c(sc3n2)CCCCCC4)nc1 | – | – | – | – | – | – | – | – | – | – | – | – | – | 3.39 µM | 2.29 µM | 4.47 µM | 4.57 µM | 2 µM | 11 µM | 7.94 µM | GI50 [21]: 8.91 µM; GI50 [22]: 6.03 µM; GI50 [23]: 4.27 µM; GI50 [24]: 3.39 µM; GI50 [25]: 9.33 µM; GI50 [26]: 0.617 µM; GI50 [27]: 4.47 µM
5 | c1ccc(N2CCN(c3nc(-c4ccccn4)nc4sc5c(c34)CCCCCC5)CC2)cc1 | 27.1% | 41.4% | 26.3% | 36.2% | 57.5% | 79.2% | 47.9% | 30.1% | 2.77% | 12.6% | 41.2% | 7.85% | 7.96% | – | – | – | – | – | – | – | –
6 | CN1CCN(c2nc(-c3ccccn3)nc3sc4c(c23)CCCCCC4)CC1 | 6.12% | 2.35% | 0.37% | -3.13% | 12.4% | 20% | 7.6% | 5.4% | 10.3% | -3.22% | 9.41% | -5.08% | -0.36% | – | – | – | – | – | – | – | –
7 | CN1CCN(c2nc(-c3ccncc3)nc3sc4c(c23)CCCCCC4)CC1 | – | – | – | – | – | – | – | – | – | – | – | – | – | 2.29 µM | 3.47 µM | 7.94 µM | 13.5 µM | 7.94 µM | 12.6 µM | 14.5 µM | GI50 [21]: 5.37 µM; GI50 [22]: 4.79 µM; GI50 [23]: 13.5 µM; GI50 [24]: 11.2 µM; GI50 [25]: 4.9 µM; GI50 [26]: 0.661 µM; GI50 [27]: 12.6 µM
8 | COc1ccc(N2CCN(c3nc(-c4ccccn4)nc4sc5c(c34)CCCCCC5)CC2)cc1 | – | – | – | – | – | – | – | – | – | – | – | – | – | 57.5 µM | 5.37 µM | 5.13 µM | 8.71 µM | 2.82 µM | > 100 µM | 18.2 µM | GI50 [21]: > 100 µM; GI50 [22]: 5.01 µM; GI50 [23]: 5.13 µM; GI50 [24]: 4.27 µM; GI50 [25]: 5.62 µM; GI50 [26]: 3.24 µM; GI50 [27]: 4.07 µM
9 | Clc1nc(-c2ccccn2)nc2sc3c(c12)CCCCCC3 | 13.2% | 15.8% | -14.6% | 13.4% | 4.46% | 20.2% | 32.3% | 184% | 14.9% | -5.16% | 4.04% | 10.7% | 5.75% | – | – | – | – | – | – | – | –
10 | NNc1nc(-c2ccccn2)nc2sc3c(c12)CCCCCC3 | – | – | – | – | – | – | – | – | – | – | – | – | – | 11 µM | 0.575 µM | 4.9 µM | 5.37 µM | 3.16 µM | 14.8 µM | 14.5 µM | GI50 [21]: 7.24 µM; GI50 [22]: 5.5 µM; GI50 [23]: 6.46 µM; GI50 [24]: 1.12 µM; GI50 [25]: 5.13 µM; GI50 [26]: 3.55 µM; GI50 [27]: 4.47 µM
11 | NNc1nc(-c2ccncc2)nc2sc3c(c12)CCCCCC3 | -11.9% | 7.32% | 2.31% | 4.03% | 12.1% | 24.7% | 9.09% | 20.1% | 1.1% | 9.44% | 10.8% | 4.94% | 2.19% | – | – | – | – | – | – | – | –
12 | COc1ccc(N2CCN(c3nc(-c4ccncc4)nc4sc5c(c34)CCCCCC5)CC2)cc1 | -0.58% | 17.7% | 5.76% | 0.29% | 28.8% | 23.2% | 16.1% | 0.83% | -17.1% | 0.84% | 36.9% | -5.27% | -7.69% | – | – | – | – | – | – | – | –
